Experiments:
PATU-8988T cells = experiment: Cell cycle analysis; assay type: cell-based; conditions: 2.5 μM, 4 days
Outline: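 PATU-8988T cells treated 4 days with DMSO (0.1%), test compound or a non-covalent analogue (each 2.5 µM), with medium replaced on day 3; run in triplicate or more. Pulsed with 10 µM BrdU for 1 h, then fixed in 70% ethanol and denatured in 2 M HCl/0.5% Triton X-100 (30 min, RT). Neutralised with 0.1 M Na2B4O7 pH 8.5 and stained overnight at 4 °C with anti-BrdU-FITC. Counterstained with propidium iodide plus RNase A (each 50 µg ml-1) and analysed by FACS.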

PATU-8988T WT Pin1 cells = experiment: 3D Matrigel dome antiproliferative assay; assay type: cell-based; conditions: 1 μM, 9-day treatment
Outline: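 1,000 cells per Matrigel dome, one dome per well, left 15 min at 37 °C to solidify. Medium with test compound renewed every 3 days. After 9 days, 3D CellTiter-Glo was added and the plate shaken 1 h at room temperature before reading luminescence. n = 9 biological replicates per condition.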

GST-Pin1 = GST-Pin1 (Homo sapiens, UniProt Q13526); experiment: Competitive fluorescence polarization; assay type: binding; conditions: 14 h incubation with recombinant full-length Pin1
Chain of GST-Pin1 (Q13526 whole entry): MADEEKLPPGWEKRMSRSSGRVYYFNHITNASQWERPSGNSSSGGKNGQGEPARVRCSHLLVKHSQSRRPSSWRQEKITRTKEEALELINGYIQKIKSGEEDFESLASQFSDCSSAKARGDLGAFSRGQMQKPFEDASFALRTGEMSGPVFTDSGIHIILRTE
Outline: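 GST-Pin1 (250 nM) preincubated 14 h at 4 °C with compound and 5 nM N-terminal fluorescein-labelled peptide probe (Bth-D-pThr-Pip-Nal). Buffer: 10 mM HEPES, 10 mM NaCl, 1% glycerol pH 7.4, 10 µg ml-1 BSA, 0.01% Tween-20, 1 mM DTT. Ki calculated from probe concentration, 85% probe bound and Pin1 concentration. Kinact from dose- and time-dependent runs. n = 3 samples ± s.e.m.; 2 experiments.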

Pin1 = experiment: Live cell competition pulldown; assay type: cell-based; conditions: PATU-8988T or HCT116 cells, 5 h
Outline: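 2.5 million cells per 10-cm plate, dosed next day with DMSO or test compound (5 h, or as indicated). Cells washed in cold PBS, scraped and lysed in HEPES pH 7.4/NP-40 buffer with TCEP. Lysate (500 µg) incubated with desthiobiotin probe (1 µM, 1 h, 4 °C), then streptavidin agarose (1.5 h, 4 °C). Pin1 pulldown detected by immunoblot.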

SMILES: CC(=O)N(CC(C)(C)C)C1CCS(=O)(=O)C1 (stereo not shown) [Sulfopin-AcA]
- cells in S phase (PATU-8988T cells): did not show this effect
- antiproliferative activity in 3D Matrigel domes (PATU-8988T WT Pin1 cells): showed no effect in any of the tested systems
- competition in FP assay (GST-Pin1): inactive
- competition of Pin1 pulldown by DTB probe (Pin1): unable to outcompete Pin1 pulldown

Source: paper PMC9119696 (Nature chemical biology, 2021)
